Laboratory results as given in PMC6016778 (Proceedings of the National Academy of Sciences of the …, 2018).
Changes are numbered by the printed parent chain. In names and notes the source's numbering stands. Where two headings read alike, the source gives them in different places. Positions of bridges follow the written chain, without caps; N, C: chain ends. Non-standard residues stand in square brackets, D forms with d. Residues, ends and D or L forms follow the SMILES beside them. R8 = C=CCCCCCC[C@@](C)(N)C(=O)O; S5 = C=CCCC[C@](C)(N)C(=O)O

How the values were obtained:
[1] = molecular target: Beclin 1 coiled-coil domain (Rattus norvegicus, UniProt Q91XJ1); experiment: ITC binding of designed peptides to Beclin 1 coiled-coil domain
UVRAG coiled-coil domain [2] = experiment: ITC
UVRAG coiled-coil domain [3] = experiment: ITC; remark: listed apart in the source
[4] = test system: Beclin 1–UVRAG interaction; experiment: Co-IP of Beclin 1–UVRAG interaction, HEK293T; assay type: cell-based; conditions: peptide 20 μM added to cell lysate
HEK293T cells [5] = experiment: LC3-II and p62 Western blots after peptide treatment, HEK293T cells; assay type: cell-based; conditions: 3 h
Outline: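 HEK293T cells were treated 3 h with peptide or scrambled Tat control at 10 µM (low) or 20 µM (high) in the culture medium, without or with chloroquine. Lysates were Western blotted for LC3-I/LC3-II lipidation and p62 levels.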

EGFR [6] = experiment: EGFR degradation assay, HEK293T cells; assay type: cell-based; conditions: n = 3
Outline: (§1)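 Overexpression arm: cells were transfected with FLAG-UVRAG wild-type or Leu-to-Glu mutants, or vector. Cells were washed in PBS, serum-starved overnight in DMEM, then given DMEM with 20 mM Hepes, 0.2% BSA and 200 ng/mL EGF. Peptide arm: 20 µM peptide or control was added together with EGF. At each time point, 20 µg lysate was immunoblotted for EGFR, normalized to β-actin and to time 0. Three independent experiments, mean ± SEM.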

[7] = test system: Beclin 1–Atg14L interaction; experiment: Co-IP of Beclin 1–Atg14L interaction, HEK293T; assay type: cell-based; conditions: peptide 20 μM added to cell lysate
[8] = test system: HeLa cells stably expressing GFP-LC3; experiment: Confocal imaging of GFP-LC3 puncta in HeLa cells stably expressing GFP-LC3; assay type: cell-based; conditions: HeLa GFP-LC3, 3 h, n = 3
Outline: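 HeLa cells stably expressing GFP-LC3 were treated 3 h with peptide, scrambled control or water vehicle, with or without 25 µM chloroquine. Cells were imaged by confocal microscopy and GFP-LC3 puncta per cell were counted. Values are mean ± SEM, n = 3.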

EGFR [9] = experiment: EGFR degradation assay, A549 cells; assay type: cell-based; conditions: n = 3
Outline: as §1

A549 cells = experiment: MTT cytotoxicity / cell viability, A549 cells; assay type: cell-based; conditions: 12.5 and 25 µM, 5 h
[10] = test system: Beclin 1 self-association; experiment: Co-IP of Beclin 1 self-association; assay type: cell-based; conditions: HEK293T
Outline: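 HEK293T cells co-transfected with GFP- and His-tagged Beclin 1. Peptide (stock 20 mM in water) was added at 20 µM either to the culture medium 6 h after transfection or to the lysate after lysis. A scrambled, unstapled Tat-fused control peptide was used at the same concentration. His-Beclin 1 association was then probed by co-IP.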

HEK293T cells [11] = experiment: MTT cytotoxicity / cell viability, HEK293T cells; assay type: cell-based; conditions: 12.5 and 25 µM, 5 h
EGFR [12] = experiment: EGFR degradation assay, H1975 cells; assay type: cell-based; conditions: peptide 20 μM, 15 h after EGF, n = 3
Outline: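 H1975 cells were serum-starved overnight in DMEM, then stimulated with 200 ng/mL EGF in DMEM with 20 mM Hepes and 0.2% BSA, together with 20 µM peptide or scrambled control. At each time point, 20 µg lysate was immunoblotted for EGFR. EGFR was normalized to β-actin and to time 0, from three independent experiments.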

UVRAG coiled-coil domain [13] = assay type: binding; conditions: ITC, relative to wild type
[14] = test system: endogenous Beclin 1; EGFR; conditions: EGF-stimulated endocytic transport and lysosomal degradation of EGFR; cited from earlier work

UVRAG coiled-coil domain, sequence (Q8K245 whole entry, the tested form may be a part): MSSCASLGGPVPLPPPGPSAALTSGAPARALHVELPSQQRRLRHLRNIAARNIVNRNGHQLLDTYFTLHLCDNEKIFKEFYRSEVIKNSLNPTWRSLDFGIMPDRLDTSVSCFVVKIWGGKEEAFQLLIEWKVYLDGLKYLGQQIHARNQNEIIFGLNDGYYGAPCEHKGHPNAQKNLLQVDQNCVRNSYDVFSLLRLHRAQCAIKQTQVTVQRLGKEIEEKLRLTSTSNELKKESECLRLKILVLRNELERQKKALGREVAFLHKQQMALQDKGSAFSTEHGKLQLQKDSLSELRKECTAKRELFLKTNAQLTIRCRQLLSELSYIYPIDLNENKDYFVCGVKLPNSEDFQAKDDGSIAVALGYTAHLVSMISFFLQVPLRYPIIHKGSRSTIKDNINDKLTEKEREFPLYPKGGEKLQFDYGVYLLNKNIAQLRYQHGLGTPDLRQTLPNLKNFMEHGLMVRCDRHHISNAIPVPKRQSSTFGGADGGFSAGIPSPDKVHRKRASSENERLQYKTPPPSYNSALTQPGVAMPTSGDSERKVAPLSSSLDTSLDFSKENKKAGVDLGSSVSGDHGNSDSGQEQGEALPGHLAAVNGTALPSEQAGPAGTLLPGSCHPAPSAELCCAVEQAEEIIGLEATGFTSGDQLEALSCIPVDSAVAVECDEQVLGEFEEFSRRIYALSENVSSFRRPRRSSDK

## CC[C@H](C)[C@H](NC(=O)[C@H](CC(C)C)NC(=O)[C@H](CC(C)C)NC(=O)[C@H](CCCNC(=N)N)NC(=O)[C@H](CCCNC(=N)N)NC(=O)[C@H](CCCNC(=N)N)NC(=O)[C@H](CCC(N)=O)NC(=O)[C@H](CCCNC(=N)N)NC(=O)[C@H](CCCNC(=N)N)NC(=O)[C@H](CCCCN)NC(=O)[C@H](CCCCN)NC(=O)[C@H](CCCNC(=N)N)NC(=O)CNC(=O)[C@H](Cc1ccc(O)cc1)NC(C)=O)C(=O)N[C@@H](CO)C(=O)N[C@@H](CCC(=O)O)C(=O)N[C@@H](CC(C)C)C(=O)N[C@]1(C)CCCCCCC=CCCC[C@@](C)(C(=O)N[C@@H](C)C(N)=O)NC(=O)[C@H](CCCNC(=N)N)NC(=O)[C@H](CCC(N)=O)NC(=O)[C@H](CCCCN)NC(=O)[C@H](CCC(=O)O)NC(=O)[C@H](CCCNC(=N)N)NC(=O)[C@H](CC(=O)O)NC1=O [Tat-SP9] (Ac-YGRKKRRQRRRLLISEL[R8]DREKQR[S5]A-NH2; staple 18-25; N-terminus and C-terminus assumed)
[1]
  Kd: ~56.2 µM

## Beclin 1 coiled-coil domain (from UniProt Q91XJ1 174-264) (domain or fragment)
UVRAG coiled-coil domain [2]
  Kd: 3 µM
UVRAG coiled-coil domain [3]
  Kd: 0.3 µM

## CC[C@H](C)[C@H](NC(=O)[C@H](CC(C)C)NC(=O)[C@H](CCCNC(=N)N)NC(=O)[C@H](CCCNC(=N)N)NC(=O)[C@H](CCCNC(=N)N)NC(=O)[C@H](CCCNC(=N)N)NC(=O)[C@H](CCC(N)=O)NC(=O)[C@H](CCCNC(=N)N)NC(=O)[C@H](CCCNC(=N)N)NC(=O)[C@H](CCCCN)NC(=O)[C@H](CCCCN)NC(=O)[C@H](CCCNC(=N)N)NC(=O)CNC(=O)[C@H](Cc1ccc(O)cc1)NC(C)=O)C(=O)N[C@@H](CO)C(=O)N[C@@H](CCC(=O)O)C(=O)N[C@@H](CC(C)C)C(=O)N[C@]1(C)CCCCCCC=CCCC[C@@](C)(C(=O)N[C@@H](C)C(N)=O)NC(=O)[C@H](CCCNC(=N)N)NC(=O)[C@H](CCC(N)=O)NC(=O)[C@H](CCCCN)NC(=O)[C@H](CCC(=O)O)NC(=O)[C@H](CCCNC(=N)N)NC(=O)[C@H](CC(=O)O)NC1=O [Tat-SP4] (Ac-YGRKKRRQRRRRLISEL[R8]DREKQR[S5]A-NH2; staple 18-25)
[4]
  endogenous Beclin 1 pulled down by FLAG-UVRAG: significantly more endogenous Beclin 1
HEK293T cells [5]; 10 μM, with CQ, n = 3
  increase in LC3-II level: approximately threefold
HEK293T cells [5]; 10 μM, without CQ, n = 3
  increase in LC3-II level: approximately twofold
HEK293T cells [5]; 20 μM, with CQ, n = 3
  increase in LC3-II level: approximately fivefold
HEK293T cells [5]; 20 μM, without CQ, n = 3
  increase in LC3-II level: approximately threefold
HEK293T cells [5]; without CQ, n = 3
  reduction of p62 level: ~50%
EGFR [6]; peptide 20 μM, 60 min post EGF (200 ng/mL)
  EGFR remaining: ~30%
[7]
  endogenous Beclin 1 pulled down by Atg14L-GFP: significantly enhanced
[8]; absence of CQ
  increase in GFP-LC3 dot numbers (autophagosomes): approximately twofold
[8]; presence of 25 μM CQ
  increase in GFP-LC3 dot numbers (autophagosomes): approximately twofold
EGFR [9]; A549, peptide 20 μM, 2 h after EGF
  EGFR remaining: ~75%
EGFR [9]; A549, peptide 20 μM, 5 h after EGF
  EGFR remaining: ~25%
A549 cells
  cytotoxicity (MTT): negligible cytotoxicity
[10]; peptide 20 μM added to cell lysate
  Beclin 1 self-association (His-Beclin 1 pulled down by GFP-Beclin 1): moderately reduced
[10]; peptide 20 μM added to cell medium 6 h posttransfection
  Beclin 1 self-association (His-Beclin 1 pulled down by GFP-Beclin 1): more prominent
[1]
  Kd: ~6.8 µM
HEK293T cells [11]
  cytotoxicity (MTT): negligible cytotoxicity
EGFR [12]
  EGFR degradation: ~50%

## CCN(CC)CCCC(C)Nc1ccnc2cc(Cl)ccc12 (stereo not drawn) [CQ, chloroquine, reference compound]
HEK293T cells [5]; with CQ, even with Tat-SP4
  p62 level with CQ treatment: elevated the p62 level

## Beclin 1 coiled-coil region R203E (from UniProt Q91XJ1 174-264) (domain or fragment)
UVRAG coiled-coil domain [2]
  Kd: 10 µM

## Beclin 1 coiled-coil region L210E (from UniProt Q91XJ1 174-264) (domain or fragment)
UVRAG coiled-coil domain [2]
  Kd: 10 µM

B1: R203E (protein)
chain: DSEQLQRELKELALEEERLIQELEDVEKNEKVVAENLEKVQAEAERLDQEEAQYQREYSEFKRQQLELDDELKSVENQMRYAQMQLDKLKK
UVRAG coiled-coil domain [13]
  reduction of binding affinity of Beclin 1–UVRAG interaction: approximately three- to fivefold

B2: L210E (protein)
chain: B1 chain with E30R, L37E
UVRAG coiled-coil domain [13]
  reduction of binding affinity of Beclin 1–UVRAG interaction: approximately three- to fivefold

B3: wild-type UVRAG: wild-type UVRAG (full length Mus musculus in cells; coiled-coil construct in vitro) (protein)
chain: MSASASVGGPVPQPPPGPAAALPPGSAARALHVELPSQQRRLRHLRNIAARNIVNRNGHQLLDTYFTLHLCSTEKIYKEFYRSEVIKNSLNPTWRSLDFGIMPDRLDTSVSCFVVKIWGGKENIYQLLIEWKVCLDGLKYLGQQIHARNQNEIIFGLNDGYYGAPFEHKGYSNAQKTILLQVDQNCVRNSYDVFSLLRLHRAQCAIKQTQVTVQKIGKEIEEKLRLTSTSNELKKKSECLQLKILVLQNELERQKKALGREVALLHKQQIALQDKGSAFSAEHLKLQLQKESLNELRKECTAKRELFLKTNAQLTIRCRQLLSELSYIYPIDLNEHKDYFVCGVKLPNSEDFQAKDDGSIAVALGYTAHLVSMISFFLQVPLRYPIIHKGSRSTIKDNINDKLTEKEREFPLYPKGGEKLQFDYGVYLLNKNIAQLRYQHGLGTPDLRQTLPNLKNFMEHGLMVRCDRHHTSSAIPVPKRQSSIFGGADVGFSGGIPSPDKGHRKRASSENERLQYKTPPPSYNSALAQPVTTVPSMGETERKITSLSSSLDTSLDFSKENKKKGEDLVGSLNGGHANVHPSQEQGEALSGHRATVNGTLLPSEQAGSASVQLPGEFHPVSEAELCCTVEQAEEIIGLEATGFASGDQLEAFNCIPVDSAVAVECDEQVLGEFEEFSRRIYALNENVSSFRRPRRSSDK
modifications: left off: FLAG, end not stated, kept
EGFR [6]; UVRAG overexpression, 120 min post EGF (200 ng/mL)
  EGFR remaining: ~10%
EGFR [9]; A549, UVRAG overexpression, 3 h after EGF (200 ng/mL)
  EGFR remaining: ~40%
EGFR [9]; A549, UVRAG overexpression, 5 h after EGF (200 ng/mL)
  EGFR remaining: ~5%
[14]
  endolysosomal trafficking on overexpression: enhanced endolysosomal trafficking
